Assay results published in ChEMBL document CHEMBL1143007, “Synthesis and evaluation of 4/5-hydroxy-2,3-diaryl(substituted)-cyclopent-2-en-1-ones as cis-restricted analogues of combretastatin A-4 as novel anticancer agents” (J Med Chem, 2007).
Values after ≈ are worked out from the molar mass of the structure shown. Active and inactive are the calls of the source. The rule behind the calls is not given here.

Key:
ECV-304 [1] = assay: Enhanced mitotic arrest in human ECV304 cells assessed as accumulation at G2/M phase at 1 uM after 24 hrs relative to control; assay type: functional
In short: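 ECV304 at 1.5 × 10⁶ cells per 90 mm dish in DMEM with 10% FCS overnight, then 1 µM for 24 h in fresh medium. Cells trypsinised, fixed in ice-cold 70% ethanol, treated with trypsin inhibitor and RNase, and stained with propidium iodide in the dark at 4-10 °C for 1 h. Flow cytometry with low gate at 10% of the G1 peak; G1 and G2/M fractions against untreated control.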

Mus musculus = assay: Volume of distribution in iv dosed Swiss Albino mouse plasma; assay type: ADME, organism-based; conditions: in vivo
In short: (§1)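 Swiss albino mice (6-8 weeks, ~25 g) dosed intravenously with compound in a cosolvent formulation diluted in 5% dextrose. Blood drawn by orbital bleed under mild ether at 3, 10, 30 min, 1, 2, 4, 6, 8 and 24 h into EDTA, with no more than five bleeds per mouse. Plasma was solvent-extracted and measured by C18 HPLC against an internal standard and a standard curve. Results are mean ± SD, n = 3.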

MIA PaCa-2 = assay: Cytotoxicity against human MiaPaCa2 cells after 72 hrs by MTT assay; assay type: cell-based; conditions: Homo sapiens, MIA PaCa-2, 72 h; read-out: IC50
In short: (§2)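 MTT assay. Cells seeded at 5000-10 000 per well and incubated at 37 °C in CO₂ with compound at 1-100 µg/mL in triplicate wells for 72 h, then MTT added. Absorbance read at 540 nm; % cytotoxicity = 100 × (1 − treated/control). IC50 obtained by nonlinear regression; NA means IC50 above 100 µg/mL.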

ECV-304 [2] = assay: Apoptosis in strongly adherent human ECV304 cells at 100 nM assessed as DNA fragmentation; assay type: functional, cell-based
In short: (§3)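 ECV304 plated at 2 × 10⁶ cells per 90 mm dish in DMEM with 10% FCS, allowed 5-6 h to reattach, then exposed to 10 nM-1 µM for 24 h in fresh medium; 100 nM positive control. Strongly and loosely adherent cells harvested separately and lysed (1 mM Tris-Cl, 20 mM EDTA pH 8, 1% NP-40).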

[3] = Cmax in iv dosed Swiss Albino mouse plasma; assay type: ADME, organism-based; set-up: route intravenous; in short: as §1
L132 = assay: Cytotoxicity against human L132 cells after 72 hrs by MTT assay; assay type: cell-based; conditions: Homo sapiens, L132, 72 h; read-out: IC50; in short: as §2
ECV-304 [4] = assay: Apoptosis in strongly adherent human ECV304 cells at 1000 nM assessed as DNA fragmentation; assay type: functional, cell-based; in short: as §3
[5] = Clearance in iv dosed Swiss Albino mouse plasma; assay type: ADME, organism-based; in short: as §1
HT-29 = assay: Cytotoxicity against human HT29 cells after 72 hrs by MTT assay; assay type: cell-based; conditions: Homo sapiens, HT-29, 72 h; read-out: IC50; in short: as §2
[6] = Mean residence time in iv dosed Swiss Albino mouse plasma; assay type: ADME, organism-based; in short: as §1
HEK293 = assay: Cytotoxicity against human HEK293 cells after 72 hrs by MTT assay; assay type: cell-based; conditions: Homo sapiens, HEK293, 72 h; read-out: IC50; in short: as §2
[7] = Cytotoxicity against human ECV304 cells after 72 hrs by MTT assay; assay type: cell-based, ECV-304; conditions: Homo sapiens, ECV-304, 72 h; read-out: IC50; in short: as §2
[8] = Aqueous solubility in phosphate buffer at pH 7.4
DU-145 = assay: Cytotoxicity against human DU145 cells after 72 hrs by MTT assay; assay type: cell-based; conditions: Homo sapiens, DU-145, 72 h; read-out: IC50; in short: as §2
ECV-304 [9] = assay: Apoptosis in strongly adherent human ECV304 cells at 10 nM assessed as DNA fragmentation; assay type: functional, cell-based; in short: as §3
[10] = AUC in iv dosed Swiss Albino mouse plasma; assay type: ADME, organism-based; in short: as §1
[11] = Cytotoxicity against human Hep2 cells after 72 hrs by MTT assay; assay type: cell-based, HEp-2; conditions: Homo sapiens, HEp-2, 72 h; read-out: IC50; in short: as §2
[12] = Half life in iv dosed Swiss Albino mouse plasma; assay type: ADME, organism-based; in short: as §1
KB = assay: Cytotoxicity against human KB cells after 72 hrs by MTT assay; assay type: cell-based; conditions: Homo sapiens, KB, 72 h; read-out: IC50; in short: as §2
[13] = Cytotoxicity against human PA1 cells after 72 hrs by MTT assay; assay type: cell-based, PA-1; conditions: Homo sapiens, PA-1, 72 h; read-out: IC50; in short: as §2
[14] = Inhibition of tubulin polymerization in bovine brain; set-up: species or system Bos taurus
In short: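 Compounds were added from DMSO stocks, with final DMSO below 0.4%. A340 was read every 60 s, and the area under the curve was taken as polymer amount, with the control set to 100%. IC50 is the concentration giving 50% inhibition.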

ECV-304 [15] = assay: Apoptosis in loosely adherent human ECV304 cells assessed as DNA fragmentation; assay type: functional, cell-based; in short: as §3
Homo sapiens = assay: Antitumor activity in primary tumor colon xenografted Balb/C athymic nude mouse assessed as decreased tumor volume at 20 mg/kg, iv on day 19; assay type: functional, organism-based; set-up: dose 20 mg/kg
In short: (§4)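 PTC colon tumour cells (15 × 10⁶ cells/100 µL) inoculated subcutaneously in Balb/c athymic nude mice aged 6-8 weeks, about 20 g; 3 animals per group. Dosing began at about 500 mm³: 20 mg/kg i.v. once daily for 14 days, cosolvent formulation diluted in 5% dextrose; controls received vehicle. Caliper volume W×W×L×0.4 every fourth day; regression = (1 − treated/control volume) × 100; Dunnett comparison, p < 0.05.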

[16] = Cytotoxicity against human primary tumor colon cells; assay type: cell-based
[17] = Antitumor activity in primary tumor colon xenografted Balb/C athymic nude mouse assessed as decreased tumor volume at 20 mg/kg, iv on day 22 relative to control; assay type: functional, Homo sapiens; set-up: scale not given: the % may be the effect or the level left; in short: as §4

SMILES | Activity (ECV-304 [1]) [%] | IC50 (MIA PaCa-2) [µg/mL] | Activity (ECV-304 [2]) | IC50 (L132) [µg/mL] | Activity (ECV-304 [4]) | IC50 (HT-29) [µg/mL] | IC50 (HEK293) [µg/mL] | IC50 [7] [µg/mL] | IC50 (DU-145) [µg/mL] | Activity (ECV-304 [9]) | IC50 [11] [µg/mL] | IC50 (KB) [µg/mL] | IC50 [13] [µg/mL] | further results
COc1ccc(/C=C\c2cc(OC)c(OC)c(OC)c2)cc1O [COMBRETASTATIN A4] | 41 | < 1 | inactive | < 1 | inactive | 5 (≈ 15.8 µM) | 5.7 (≈ 18 µM) | < 1 | 57 (≈ 180 µM) | inactive | 5 (≈ 15.8 µM) | < 1 | < 1 | Vdss (Mus musculus): 80.82 mL; Cmax [3]: 3830 ng/mL; clearance [5]: 4.86 mL/min; MRT [6]: 9 min; solubility [8]: 123 µM (≈ 38.8 µg/mL); AUC [10]: 920 ng·h/mL; half-life [12]: 11.4 min; IC50 [14]: 980 nM
COc1ccc(C2=C(c3cc(OC)c(OC)c(OC)c3)C(=O)C(O)C2)cc1 (stereo unspecified) | 54 | < 1 | inactive | < 1 | inactive | < 1 | 6.3 (≈ 17 µM) | < 1 | > 100 | inactive | < 1 | < 1 | < 1 | Activity (ECV-304 [15]): Dose-dependent effect
COc1ccc(C2=C(c3cc(OC)c(OC)c(OC)c3)/C(=N\O)C(O)C2)cc1 (stereo unspecified) | 59 | < 1 | inactive | < 1 | inactive | < 1 | 4.2 (≈ 10.9 µM) | < 1 | > 100 | inactive | < 1 | < 1 | < 1 | Vdss (Mus musculus): 46.56 mL; Activity (Homo sapiens): Active; Cmax [3]: 7050 ng/mL; IC50 [16]: 0.271 µg/mL (≈ 0.703 µM); clearance [5]: 1.15 mL/min; MRT [6]: 31.8 min; solubility [8]: 360 µM (≈ 139 µg/mL); Activity (ECV-304 [15]): Dose-dependent effect; AUC [10]: 3840 ng·h/mL; half-life [12]: 28.2 min; Activity [17]: 45.8%; IC50 [14]: 1750 nM
O/N=C1/CC(O)C(c2ccccc2)=C1c1ccccc1 (stereo unspecified) | – | > 100 | – | > 100 | – | > 100 | > 100 | > 100 | > 100 | – | > 100 | > 100 | > 100 | –
COc1ccc(OC)c(C2=C(c3cc(OC)c(OC)c(OC)c3)/C(=N\O)CC2O[Si](C)(C)C(C)(C)C)c1 (stereo unspecified) | – | 1 (≈ 1.89 µM) | – | > 100 | – | 50 (≈ 94.4 µM) | 7 (≈ 13.2 µM) | 6 (≈ 11.3 µM) | > 100 | – | 7 (≈ 13.2 µM) | > 100 | 8.5 (≈ 16 µM) | –
COc1ccc(C2=C(c3cc(OC)c(OC)c(OC)c3)/C(=N\O)CC2O)cc1O (stereo unspecified) | – | > 100 | – | 8 (≈ 19.9 µM) | – | 9 (≈ 22.4 µM) | > 100 | > 100 | 23 (≈ 57.3 µM) | – | < 1 | 10 (≈ 24.9 µM) | 3.7 (≈ 9.22 µM) | –
COc1cc(C2=C(c3cc(C)c(OC)c(C)c3)C(OC(C)=O)CC2=O)cc(OC)c1OC (stereo unspecified) | – | > 100 | – | > 100 | – | > 100 | > 100 | > 100 | > 100 | – | > 100 | > 100 | > 100 | –
